Peptide text beside a SMILES is read from it.
Experiments:
Assay type in all cases: biochemical
CDK5/p25 = CDK5/p25 (Homo sapiens, UniProt Q00535); assay: Radiometric protein kinase assay, CDK5/p25 phosphotransferase activity; conditions: for % Activity Change 1 μM: peptide 1 μM, negative = inhibition; for % Activity Change 1 μM / % Activity Change 10 μM / % Activity Change 50 μM / % Activity Change 100 μM / % Activity Change 250 μM / % Activity Change 500 μM: vs control without inhibitor, duplicate; for % Activity Change 10 μM: peptide 10 μM; for % Activity Change 50 μM: peptide 50 μM; for % Activity Change 500 μM: peptide 500 μM
Outline: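 GST-tagged CDK5/p25 co-expressed in Sf9 cells via baculovirus, 15 nM final, with calf thymus histone H1 (1 mg/ml final) in MOPS pH 7.2 buffer with MgCl2, EGTA, EDTA, DTT. Reaction started with [γ-33P]ATP (250 μM stock, 0.8 μCi) and run 20 min at 30°C. Products were spotted on P81 paper, washed in 1% phosphoric acid and scintillation-counted. No-substrate blank was subtracted. Peptide tested 1–500 μM against 10% DMSO control, two experiments in duplicate.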

CDK5/p35 = CDK5/p35 (Homo sapiens, UniProt Q00535); assay: Radiometric protein kinase assay, CDK5/p35 phosphotransferase activity; conditions: for % Activity Change 1 μM: peptide 1 μM; for % Activity Change 1 μM / % Activity Change 10 μM / % Activity Change 50 μM / % Activity Change 100 μM / % Activity Change 250 μM / % Activity Change 500 μM: duplicate; for % Activity Change 10 μM: peptide 10 μM; for % Activity Change 50 μM: peptide 50 μM; for % Activity Change 500 μM: peptide 500 μM
ERK1 = ERK1 (Homo sapiens, UniProt P27361); assay: Radiometric protein kinase assay, ERK1 phosphotransferase activity; conditions: for % Activity Change 1 μM: peptide 1 μM; for % Activity Change 10 μM: peptide 10 μM; for % Activity Change 50 μM: peptide 50 μM; for ERK1 activity inhibited by % compared to control / % Activity Change 500 μM: peptide 500 μM
Outline: (§1)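 Reaction is started with [γ-33P]ATP (250 μM stock, 0.8 μCi), with peptide at six levels (1–500 μM) or 10% DMSO. Run 30°C, 20 min, then spot onto P81 paper, wash in 1% phosphoric acid and scintillation count. Substrate-free blank is subtracted. Duplicates, repeated twice.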

GSK3β = GSK3β (Homo sapiens, UniProt P49841); assay: Radiometric protein kinase assay, GSK3β phosphotransferase activity; conditions: for % Activity Change 1 μM: peptide 1 μM, positive = activation; for % Activity Change 10 μM: peptide 10 μM; for % Activity Change 50 μM: peptide 50 μM; for GSK3β phosphotransferase activity activated by % compared to control / % Activity Change 500 μM: peptide 500 μM
Outline: as §1

Chain of CDK5/p25 (Q00535 whole entry): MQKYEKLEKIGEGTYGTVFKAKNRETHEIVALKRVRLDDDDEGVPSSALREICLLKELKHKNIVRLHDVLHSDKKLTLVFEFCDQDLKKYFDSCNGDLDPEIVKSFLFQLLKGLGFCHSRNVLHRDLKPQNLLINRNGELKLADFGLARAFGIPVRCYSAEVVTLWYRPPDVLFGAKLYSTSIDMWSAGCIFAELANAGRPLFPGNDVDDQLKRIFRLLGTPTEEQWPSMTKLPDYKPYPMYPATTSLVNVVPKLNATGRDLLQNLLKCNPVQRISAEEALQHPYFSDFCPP
Chain of CDK5/p35 (Q00535 whole entry): as above
Chain of ERK1 (P27361 whole entry, species assumed): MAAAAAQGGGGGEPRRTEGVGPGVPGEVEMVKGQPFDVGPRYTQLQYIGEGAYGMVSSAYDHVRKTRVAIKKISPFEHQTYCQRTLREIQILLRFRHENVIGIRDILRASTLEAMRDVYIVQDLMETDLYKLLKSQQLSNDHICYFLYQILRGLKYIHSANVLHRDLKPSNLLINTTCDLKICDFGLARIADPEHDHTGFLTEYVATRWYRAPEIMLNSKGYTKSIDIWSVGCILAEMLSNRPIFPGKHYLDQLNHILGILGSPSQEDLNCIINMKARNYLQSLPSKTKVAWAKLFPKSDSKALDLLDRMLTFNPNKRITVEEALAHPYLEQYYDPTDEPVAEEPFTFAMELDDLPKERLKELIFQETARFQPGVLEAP
Chain of GSK3β (P49841 whole entry, species assumed): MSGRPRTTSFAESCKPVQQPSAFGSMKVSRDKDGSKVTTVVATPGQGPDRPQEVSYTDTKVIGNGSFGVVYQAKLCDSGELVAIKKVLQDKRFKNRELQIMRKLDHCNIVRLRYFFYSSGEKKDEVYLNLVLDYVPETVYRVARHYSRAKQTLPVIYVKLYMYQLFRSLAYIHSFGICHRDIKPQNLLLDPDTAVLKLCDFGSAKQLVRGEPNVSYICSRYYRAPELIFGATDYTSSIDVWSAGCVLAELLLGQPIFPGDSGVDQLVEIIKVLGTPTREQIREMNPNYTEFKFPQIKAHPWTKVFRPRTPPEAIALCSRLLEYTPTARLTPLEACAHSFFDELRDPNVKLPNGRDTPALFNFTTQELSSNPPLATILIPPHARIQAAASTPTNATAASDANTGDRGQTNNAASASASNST

SMILES | IC50 (CDK5/p25) [µM] | % Activity Change 1 μM (CDK5/p25) [%] | % Activity Change 10 μM (CDK5/p25) | % Activity Change 50 μM (CDK5/p25) | % Activity Change 100 μM (CDK5/p25; peptide 100 μM) | % Activity Change 250 μM (CDK5/p25; peptide 250 μM) | % Activity Change 500 μM (CDK5/p25) | IC50 (CDK5/p35) [µM] | % Activity Change 1 μM (CDK5/p35) | % Activity Change 10 μM (CDK5/p35) | % Activity Change 50 μM (CDK5/p35) | % Activity Change 100 μM (CDK5/p35; peptide 100 μM) | % Activity Change 250 μM (CDK5/p35; peptide 250 μM) | % Activity Change 500 μM (CDK5/p35) | % Activity Change 1 μM (ERK1; duplicate) [%] | % Activity Change 10 μM (ERK1; duplicate) [%] | % Activity Change 50 μM (ERK1; duplicate) | ERK1 activity inhibited by % compared to control (ERK1) [%] | % Activity Change 500 μM (ERK1; duplicate) | % Activity Change 1 μM (GSK3β; duplicate) | also measured
CC[C@H](C)[C@H](NC(=O)[C@H](CCC(N)=O)NC(=O)[C@@H](NC(=O)[C@H](CCSC)NC(=O)[C@H](CCCCN)NC(=O)[C@H](CO)NC(=O)[C@@H](NC(=O)[C@H](CCSC)NC(=O)[C@H](CC(C)C)NC(=O)[C@H](CC(N)=O)NC(=O)[C@@H](NC(=O)[C@@H](NC(=O)[C@H](CO)NC(=O)[C@H](CC(C)C)NC(=O)[C@H](C)NC(=O)[C@H](CCCNC(=N)N)NC(=O)[C@H](CCC(=O)O)NC(=O)[C@H](Cc1ccc(O)cc1)NC(=O)[C@H](Cc1ccccc1)NC(=O)[C@H](C)NC(=O)[C@H](CC(N)=O)NC(=O)[C@@H](N)CCCCN)[C@@H](C)CC)[C@@H](C)CC)[C@@H](C)O)C(C)C)C(=O)N[C@@H](CC(N)=O)C(=O)N[C@H](C(=O)O)C(C)C [p5-MT] (H-KNAFYERALSIINLMTSKMVQINV-OH) | 119 | 2 | –8% | –22% | –46% | –73% | –85% | 83 | –3% | –14% | –35% | –57% | –73% | –84% | 1 | 0 | –2% | 54 | –54% | –1% | CDK5/p25 phosphotransferase activity inhibited by % compared to control (CDK5/p25; peptide 100 μM): 46%; CDK5/p35 phosphotransferase activity inhibited by % compared to control (CDK5/p35; peptide 100 μM): 57%; IC50 (ERK1): 425 µM; % Activity Change 250 μM (ERK1; peptide 250 μM, duplicate): –35%; % Activity Change 10 μM (GSK3β; duplicate): 3%; % Activity Change 50 μM (GSK3β; duplicate): 6%; GSK3β phosphotransferase activity activated by % compared to control (GSK3β): 40%; % Activity Change 500 μM (GSK3β; duplicate): 40%
CC[C@H](C)[C@H](NC(=O)[C@H](CCC(N)=O)NC(=O)[C@H](CC(C)C)NC(=O)[C@H](CCSC)NC(=O)[C@H](CCCCN)NC(=O)[C@H](CO)NC(=O)[C@H](CO)NC(=O)[C@H](CCSC)NC(=O)[C@H](CC(C)C)NC(=O)[C@H](CC(N)=O)NC(=O)[C@@H](NC(=O)[C@@H](NC(=O)[C@H](CO)NC(=O)[C@H](CC(C)C)NC(=O)[C@H](CS)NC(=O)[C@H](CCCNC(=N)N)NC(=O)[C@H](CC(=O)O)NC(=O)[C@H](Cc1c[nH]c2ccccc12)NC(=O)[C@H](Cc1ccccc1)NC(=O)[C@H](C)NC(=O)[C@H](CCC(=O)O)NC(=O)[C@@H](N)CCCCN)C(C)C)[C@@H](C)CC)C(=O)N[C@@H](CC(N)=O)C(=O)N[C@@H](C)C(=O)O [p5-WT] (H-KEAFWDRCLSVINLMSSKMLQINA-OH) | 169 | 0 | –13% | –20% | –41% | –59% | –72% | 217 | 2% | –2% | –10% | –29% | –53% | –76% | 0 | 0 | –3% | 25 | –25% | –3% | % CFC (percent change from control) (CDK5/p25; 79-peptide scan, relative to p5-WT peptide (#1), negative = greater inhibition): 0%; CDK5/p25 phosphotransferase activity inhibited by % compared to control (CDK5/p25; peptide 250 μM): 59%; CDK5/p35 activity inhibited by % compared to control (CDK5/p35; peptide 250 μM): 53%; % Activity Change 100 μM (ERK1; peptide 100 μM, duplicate): –6%; % Activity Change 10 μM (GSK3β; duplicate): –1%; % Activity Change 50 μM (GSK3β; duplicate): 0%; % Activity Change 100 μM (GSK3β; peptide 100 μM, duplicate): 8%; GSK3β phosphotransferase activity activated by % compared to control (GSK3β): 24%; % Activity Change 500 μM (GSK3β; duplicate): 24%

Reference: PMC4927891 (Journal of Alzheimer's Disease, 2015)
